Assay results from article PMC5756543 (The Journal of Nutritional Biochemistry, 2017).

What was measured:
[1] = tested on: Caco-2 cells; test: FA transport and metabolism across differentiated Caco-2 monolayers; type: in vitro ADME, human; conditions: for effect on transepithelial transport of FA (apical to basolateral): vs untreated (abstract, discussion); for effect on FA-sul in apical compartment / increase of FA-glu in basal compartment: n=6, P<.01
How it was run: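 Caco-2 monolayers were pretreated apically with 1 mM SCFA/lactate or mix from day 7 and used at 21–23 days after 30 min HBSS (pH 7.4) equilibration at 37°C; monolayers with TEER <930 Ω cm2 were discarded. Apical 500 µM test compound was applied for 1 h. Apical and basal samples were stabilised with ascorbic acid and spiked with acetic acid (10 mM final) and DMCA internal standard (10 µM final). LC-MS/MS MRM quantified parent and conjugates. Six biological replicates in duplicate; t test.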

[2] = tested on: Caco-2 cells; test: HT transport and phase II metabolism across differentiated Caco-2 monolayers; type: in vitro ADME, human; conditions: for rate of appearance of HT conjugate in apical compartment / rate of appearance of HT conjugate in basal compartment: 20 μM HT apical, HT-7-sul as HT-3′-sul equivalents; for decrease of HT-3′-glu 2 formation: acetate: in both compartments; for effect on efflux of HT-7-glu to both compartments: chronic treatment 1 mM 14 days (discussion)
How it was run: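 Caco-2 monolayers on transwells were pretreated apically with 1 mM SCFA/lactate or mix from day 7 to day 21–23. Cells were equilibrated in HBSS (1.8 mM CaCl2, pH 7.4) for 30 min at 37°C, and monolayers below 930 Ω cm2 TEER were discarded. Apical 20 µM test compound was applied for 1 h. Both compartments were sampled with 100 µM ascorbic acid and analysed by LC-MS/MS MRM (daidzein internal standard, matrix-matched calibration). n=6 in duplicate; t test.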

[3] = tested on: Caco-2 cells; test: SA transport across differentiated Caco-2 monolayers; type: in vitro ADME, human; conditions: for effect on SA transport / increase of SA in the basolateral compartment: 1 mM 14 days, vs untreated cells; for increase of SA in the basolateral compartment: n=6, P=.003
How it was run: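 Pretreated Caco-2 transwell monolayers (1 mM apical SCFA/lactate or mix from day 7, used at 21–23 days) were equilibrated in HBSS (pH 7.4) for 30 min at 37°C; monolayers under 930 Ω cm2 TEER were excluded. Apical 1 mM MCT substrate was incubated for 30 min. Both compartments were analysed by HPLC-UV at 303 nm, with DMCA internal standard at 326 nm. Six biological replicates in duplicate; t test, P<.01.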

[4] = tested on: MCT1 (SLC16A1) mRNA; test: MCT1 gene expression by ddPCR in Caco-2 cells; type: cell-based, human; conditions: 1 mM 14 days, vs control
How it was run: (§1)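 Caco-2 cells were seeded on transwells at 6×104 cm−2 and grown 21–23 days. From day 7 the apical medium was FBS-free with 1 mM Na-acetate, -propionate, -butyrate, -lactate or an equimolar mix (0.25 mM each); basal medium had 20% FBS; 0.1% DMSO served as control. RNA (1 µg) was reverse-transcribed. Duplex TaqMan ddPCR used 0.65 ng cDNA per reaction, with target FAM and TBP VIC. Copies/ng cDNA were derived by Poisson analysis. Four biological replicates from two seedings, each with three technical replicates; t test.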

[5] = tested on: ABCG2 mRNA; test: ABCG2 gene expression by ddPCR in Caco-2 cells; type: cell-based, human; conditions: vs control; for effect on ABCG2 mRNA: 1 mM 14 days; for decrease of ABCG2 mRNA: 1 mM 14 days (mix 0.25 mM each)
How it was run: as §1

[6] = tested on: MCT4 (SLC16A3) mRNA; test: MCT4 gene expression by ddPCR in Caco-2 cells; type: cell-based, human; conditions: vs control; for increase of MCT4 mRNA: 1 mM 14 days (mix 0.25 mM each), n=4
How it was run: as §1

[7] = tested on: MCT1 protein; test: MCT1 protein abundance by ProteinSimple WES in Caco-2 cells; type: cell-based, human; conditions: 1 mM 14 days, vs control
[8] = tested on: UGT1A protein; test: UGT1A protein abundance by ProteinSimple WES in Caco-2 cells; type: cell-based, human; conditions: 1 mM 14 days; for decrease of UGT1A protein levels: vs control; for effect on UGT1A protein: vs control (discussion)
[9] = tested on: MCT4 protein; test: MCT4 protein abundance by ProteinSimple WES in Caco-2 cells; type: cell-based, human; conditions: 1 mM 14 days (mix 0.25 mM each), vs control
[10] = tested on: ABCG2 protein; test: ABCG2 protein abundance by ProteinSimple WES in Caco-2 cells; type: cell-based, human; conditions: vs control; for decrease of ABCG2 protein levels: 1 mM 14 days
How it was run: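 Transwell Caco-2 monolayers received 1 mM apical SCFA/lactate or mix (0.25 mM each) from day 7 and were lysed at 21–23 days in Bicine-CHAPS with inhibitors, then BCA-quantified. For capillary WES, 1.5 mg/ml lysate was used with 95°C denaturation for 5 min. α-Tubulin loading control came from the same sample in separate capillaries. Peak areas were quantified. Mean of 3–6 biological replicates ±S.E.M.; t test.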

[11] = tested on: Caco-2 cells; test: Transepithelial Electrical Resistance; type: cell-based, human; conditions: 1 mM apical pretreatment 14 days, n=36; for average TEER value after pretreatment: untreated 1149±23
How it was run: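 Caco-2 cells were seeded on transwells at 6×104 cm−2 and exposed apically from day 7 to 1 mM Na-acetate, -propionate, -butyrate, -lactate or mix in FBS-free medium (basal 20% FBS; 0.1% DMSO control). At 21–23 days, after HBSS washes and 30 min equilibration at 37°C, 10% CO2, TEER was measured with a voltohmmeter; t test.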

[12] = 1 mM 14 days, vs untreated, n=6, P<.01
[13] = 1 mM 14 days, vs untreated, n=6, P<.001

In the case of `COc1cc(/C=C/C(=O)O)ccc1O` [FA, ferulic acid], the “FA transported to the basal compartment” value ([1]; untreated cells, 500 μM FA (1 μmol) apical, 1 h) is reported as 1.73 ± 0.17 nmol/min and the “FA transported to basal compartment, share of added FA” value ([1]; untreated cells, after 1 h) is reported as 10.4%.
`COc1ccc([C@@H]2CC(=O)c3c(O)cc(O)cc3O2)cc1O` [HT, hesperetin] was tested, and the “HT transported unchanged to the basolateral compartment” value ([2]; cells not treated with SCFA, 20 μM HT (40 nmol) apical, 1 h) was 87 ± 26 pmol/min and the “HT transported to basolateral compartment, share of HT added apically” value ([2]; cells not treated with SCFA, after 60 min incubation) was 13%.
`COc1ccc(C2CC(=O)c3c(O)cc(O)cc3O2)cc1OS(=O)(=O)O` (centres unmarked) [HT-3′-sul, hesperetin-3′-O-sulfate] was tested, and the “rate of appearance of HT conjugate in apical compartment” value (“rate … in apical compartment” for short) ([2]; untreated cells, 1 h) was 2.8 ± 0.1 pmol/min and the “rate of appearance of HT conjugate in basal compartment” value (“rate … in basal compartment” for short) ([2]; untreated cells, 1 h) was 2.53 ± 0.06 pmol/min.
In the case of `COc1ccc([C@@H]2CC(=O)c3c(O)cc(O[C@@H]4O[C@H](C(=O)O)[C@@H](O)[C@H](O)[C@H]4O)cc3O2)cc1O` [HT-7-glu, Hesperetin-7-O-glucuronide], the “conjugate formed (basal + apical) as share of original HT added apically” value ([2]; untreated cells, 1 h) is reported as 2.4%, the “rate … in apical compartment” value ([2]; untreated cells, 1 h) is reported as 3.87 ± 0.07 pmol/min and the “rate … in basal compartment” value ([2]; untreated cells, 1 h) is reported as 12.33 ± 0.57 pmol/min.
`COc1ccc([C@@H]2CC(=O)c3c(O)cc(OS(=O)(=O)O)cc3O2)cc1O` [HT-7-sul, hesperetin-7-O-sulfate] was tested, and the “rate … in apical compartment” value ([2]; untreated cells, 1 h) was 2.6 ± 0.06 pmol/min and the “rate … in basal compartment” value ([2]; untreated cells, 1 h) was 1.9 ± 0.03 pmol/min.
With `O=C(O)c1ccccc1O` [SA, salicylic acid, reference compound] the “SA transported to the basolateral side, share of original amount added apically” value ([3]; 1 mM SA apical, within 30 min) was ~ 10%.
With `CC(=O)[O-].[Na+]` [acetate, Na-acetate] the “increase of MCT1 mRNA” value ([4]; n=4, P≤.02) was ~ 20%, the “effect on ABCG2 mRNA” value [5] was “unaffected” and the “increase of MCT4 mRNA” value [6] was ~ 20%. For the same molecule, the “effect on SA transport” value [3] was “did not affect”, the “decrease of MCT1 protein” value ([7]; n=3, P<.005) was ~ 30% and the “effect on FA transport and metabolism” value ([1]; 1 mM 14 days, vs untreated) was “no effect”. The “effect on HT-3′-sul efflux to the apical direction” value (“effect on HT-3′-sul efflux” below) ([2]; 1 mM 14 days, vs untreated) was “lower”, the “decrease of HT-3′-glu 2 formation” value [2, 12] was 20% and the “decrease of UGT1A protein levels” value [8] was ~ 25%.
`CCCC(=O)O` [butyrate, Na-butyrate] was tested, and the “decrease of MCT1 mRNA” value [4] was ~ 30%, the “effect on MCT4 protein levels” value [9] was “not affected” and the “effect on ABCG2 protein levels” value ([10]; 1 mM 14 days (mix 0.25 mM each)) was “not reflected in protein changes”. For the same molecule, the “effect on ABCG2 mRNA” value [5] was “decreased”, the “average TEER value after pretreatment” value [11] was 1066±31 Ω cm^2 and the “decrease of average TEER values” ([11]; vs untreated cells) was 7%. The “effect on MCT4 mRNA” value ([6]; 1 mM 14 days) was “not affected”, the “increase of SA in the basolateral compartment” value [3] was 32% and the “increase of MCT1 protein” value ([7]; n=3, P=.01) was ~ 40%. The “effect on transepithelial transport of FA (apical to basolateral)” value ([1]; 1 mM 14 days) was “strongly enhanced”, the “effect on FA-sul in apical compartment” value ([1]; 1 mM 14 days, vs untreated) was “lower” and the “increase of FA-glu in basal compartment” value ([1]; 1 mM 14 days, vs untreated) was ~ 40%. For the same molecule, the “effect on HT-3′-sul efflux” value ([2]; 1 mM 14 days, vs untreated) was “lower”, the “increase of HT-7-glu in basal compartment” value [2, 12] was 23% and the “decrease of HT-3′-glu 2 formation” value [2, 12] was 30–40%. For the same molecule, the “effect on efflux of HT-7-glu to both compartments” value [2] was “increased” and the “effect on UGT1A protein” value [8] was “did not affect”.
For `CC(O)C(=O)[O-].[Na+]` (centres unmarked) [lactate, Na-lactate], the “decrease of MCT1 mRNA” value [4] was 20–30%, the “decrease of ABCG2 protein levels” value [10] was ~ 50% and the “decrease of ABCG2 mRNA” value [5] was 20–30%. The “average TEER value after pretreatment” value [11] was 1232±25 Ω cm^2, the “increase of TEER (resistance)” value ([11]; vs untreated cells) was 7% and the “decrease of MCT4 mRNA” value ([6]; 1 mM 14 days, P<.001) was 20–30%. The “effect on SA transport” value [3] was “did not affect”, the “effect on FA-sul in basolateral compartment” value ([1]; 1 mM 14 days, vs untreated) was “substantially decreased” and the “effect on FA-sul in apical compartment” value ([1]; 1 mM 14 days, vs untreated) was “substantially decreased”. The “decrease of all HT phase II conjugates in apical compartment” value ([2]; 1 mM 14 days, vs untreated) was 13–40%, the “effect on HT-3′-sul efflux” value ([2]; 1 mM 14 days, vs untreated) was “lower” and the “effect on HT-3′-glu 1 in basolateral side” value [2, 12] was “substantially decreased”. For the same molecule, the “effect on HT-3′-glu 2 in basolateral side” value [2, 12] was “substantially decreased” and the “decrease of UGT1A protein levels” value [8] was ~ 30%.
`CCC(=O)[O-].[Na+]` [propionate, Na-propionate] was tested, and the “effect on MCT1 gene expression” value [4] was “unchanged”, the “effect on MCT4 protein levels” value [9] was “without significant effects” and the “decrease of ABCG2 protein levels” value [10] was ~ 40%. The “decrease of ABCG2 mRNA” value [5] was ~ 18%, the “increase of MCT4 mRNA” value [6] was ~ 29% and the “increase of SA in the basolateral compartment” value [3] was 21%. For the same molecule, the “effect on MCT1 protein levels” value [7] was “without significant effects”, the “effect on FA-sul in basolateral compartment” value ([1]; 1 mM 14 days, vs untreated) was “favored over efflux to the apical compartment” and the “increase of FA-glu in apical compartment” value ([1]; 1 mM 14 days, vs untreated) was 72%. The “effect on transepithelial transport of FA (apical to basolateral)” value ([1]; 1 mM 14 days) was “strongly enhanced”, the “higher concentration of DHFA in apical compartment” value [1, 13] was 4.1 fold and the “higher concentration of DHFA in basal compartment” value [1, 13] was 3.4 fold. For the same molecule, the “increase of FA-glu in basal compartment” value ([1]; 1 mM 14 days, vs untreated) was 83%, the “effect on HT-3′-sul basolateral transport” value ([2]; 1 mM 14 days, vs untreated) was “stimulated” and the “effect on HT-7-sul basolateral transport” value ([2]; 1 mM 14 days, vs untreated) was “stimulated”. For the same molecule, the “increase of HT-3′-glu 1 in basolateral side” value [2, 12] was 34%, the “increase of HT-7-glu in basal compartment” value [2, 12] was 42% and the “effect on efflux of HT-7-glu to both compartments” value [2] was “increased”. For the same molecule, the “effect on UGT1A protein” value [8] was “did not affect”.
